# According to ChEMBL document CHEMBL1132280, “Discovery of potent and selective SH2 inhibitors of the tyrosine kinase ZAP-70” (J Med Chem, 1999):
# Square brackets hold non-standard residues; d marks the D form. Peptide text beside a SMILES is read from it. pY = N[C@@H](Cc1ccc(OP(=O)(O)O)cc1)C(=O)O
# What was measured:
# Design in all cases: species or system Escherichia coli
# [1] = biological target: Proto-oncogene tyrosine-protein kinase Src (Homo sapiens, UniProt P12931); test: Binding affinity against Src SH2 domain
# [2] = biological target: Tyrosine-protein kinase SYK (Homo sapiens, UniProt P43405); test: Binding affinity against Syk protein tyrosine kinase SH2 domain
# [3] = biological target: T1, Tyrosine-protein kinase ZAP-70 (Homo sapiens, UniProt P43403); test: Binding affinity against SH2 domain of Zeta-chain (TCR) associated protein kinase 70 kDa
# T1 sequence (P43403 whole entry): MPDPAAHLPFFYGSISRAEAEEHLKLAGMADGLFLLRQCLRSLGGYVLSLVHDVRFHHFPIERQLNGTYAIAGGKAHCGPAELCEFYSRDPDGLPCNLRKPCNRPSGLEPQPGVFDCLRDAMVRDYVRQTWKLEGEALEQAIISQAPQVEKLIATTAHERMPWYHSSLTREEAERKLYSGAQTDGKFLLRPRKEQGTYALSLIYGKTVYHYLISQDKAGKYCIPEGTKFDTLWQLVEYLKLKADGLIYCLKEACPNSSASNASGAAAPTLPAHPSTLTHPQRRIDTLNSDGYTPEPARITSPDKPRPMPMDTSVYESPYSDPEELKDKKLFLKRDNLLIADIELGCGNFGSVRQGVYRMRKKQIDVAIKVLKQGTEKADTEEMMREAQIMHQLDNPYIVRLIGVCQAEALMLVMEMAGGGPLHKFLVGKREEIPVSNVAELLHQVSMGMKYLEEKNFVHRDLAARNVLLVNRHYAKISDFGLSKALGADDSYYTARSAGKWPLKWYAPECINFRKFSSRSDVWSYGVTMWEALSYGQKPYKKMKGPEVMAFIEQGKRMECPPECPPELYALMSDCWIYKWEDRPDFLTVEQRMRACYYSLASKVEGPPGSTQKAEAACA
# [4] = biological target: Growth factor receptor-bound protein 2 (Homo sapiens, UniProt P62993); test: Binding affinity against Growth factor receptor bound protein 2
# Summary of the method: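 Fluorescence polarization competition assay using human Grb2 SH2 (residues 55–152), expressed in E. coli BL21(DE3) and purified on phosphotyrosine-agarose. Compounds were serially diluted 1:2 across 1000–0.04 μM in 20 mM phosphate pH 7.4 with 100 mM NaCl, 10 mM DTT, 4% DMSO, 1 mM EDTA and 0.1% bovine γ-globulin. They were added to 1.25 µM protein premixed with 20 nM fluorescein-labelled peptide (ex 485/em 530 nm). IC50 was taken from percent tracer bound relative to vehicle, as the mean of ≥3 experiments.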
# Proto-oncogene tyrosine-protein kinase Src, sequence (P12931 2-536 limits assumed): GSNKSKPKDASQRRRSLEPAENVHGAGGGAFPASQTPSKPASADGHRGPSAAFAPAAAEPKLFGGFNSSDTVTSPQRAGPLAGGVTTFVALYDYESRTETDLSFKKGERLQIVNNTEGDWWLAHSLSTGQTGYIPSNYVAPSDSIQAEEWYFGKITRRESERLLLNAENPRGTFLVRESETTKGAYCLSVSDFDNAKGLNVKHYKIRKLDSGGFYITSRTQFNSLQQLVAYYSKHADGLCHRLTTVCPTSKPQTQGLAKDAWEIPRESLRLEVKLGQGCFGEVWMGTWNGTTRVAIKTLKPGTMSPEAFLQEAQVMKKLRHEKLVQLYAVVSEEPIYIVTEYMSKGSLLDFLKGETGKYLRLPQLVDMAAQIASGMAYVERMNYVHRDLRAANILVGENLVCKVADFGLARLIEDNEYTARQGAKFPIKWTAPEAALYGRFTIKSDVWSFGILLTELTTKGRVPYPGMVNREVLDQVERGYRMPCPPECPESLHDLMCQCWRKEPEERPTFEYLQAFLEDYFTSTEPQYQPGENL
Structure (SMILES),IC50 [1] [µM],IC50 [2] [µM],IC50 [3] [µM],IC50 [4] [µM]
CC(=O)N[C@@H](Cc1ccc(OP(=O)(O)O)cc1)C(=O)NCc1nc(Cc2ccc(C(F)(F)F)cc2)no1,> 500,> 500,128,–
CC[C@H](C)[C@H](NC(=O)[C@H](CCC(=O)O)NC(=O)[C@H](CCC(=O)O)NC(=O)[C@H](Cc1ccc(OP(=O)(O)O)cc1)NC(C)=O)C(N)=O,6,171,530,–
CC(=O)N[C@@H](Cc1ccc(OP(=O)(O)O)cc1)C(=O)N[C@@H](CCC(N)=O)c1nc(Cc2ccc(Cl)cc2Cl)no1,> 500,> 500,184,–
CC(=O)N[C@@H](Cc1ccc(OP(=O)(O)O)cc1)C(=O)NCCc1nc(Cc2ccc(C(F)(F)F)cc2)no1,> 500,> 500,> 500,–
CC(=O)N[C@@H](Cc1ccc(OP(=O)(O)O)cc1)C(=O)NC(C)(C)c1nc(Cc2ccc(C(F)(F)F)cc2)no1,489,> 500,228,–

# Continued by falling IC50 [1], values first:
IC50 [1] [µM],IC50 [2] [µM],IC50 [3] [µM],IC50 [4] [µM],Structure (SMILES)
237,420,422,–,CC(=O)N[C@@H](Cc1ccc(OP(=O)(O)O)cc1)C(=O)N[C@@H](CC(N)=O)C(=O)N[C@@H](CCC(=O)O)C(=O)N[C@@H](CC(C)C)C(N)=O (Ac-[pY]NEL-NH2)
156,> 500,> 500,–,CC(=O)N[C@@H](Cc1ccc(OP(=O)(O)O)cc1)C(=O)N[C@@H](CCC(N)=O)c1nc(CCc2ccccc2)no1
72,> 500,> 500,456,CC(=O)N[C@@H](Cc1ccc(OP(=O)(O)O)cc1)C(=O)N[C@@H](CCC(N)=O)c1nc(Cc2ccccc2)no1
